Laboratory results reported in ChEMBL document CHEMBL4138104, “Indole carboxylic acid esters of melampomagnolide B are potent anticancer agents against both hematological and solid tumor cells” (Eur J Med Chem, 2017).

Tests used:
HOP-62 = experiment: Growth inhibition of human HOP62 cells incubated for 48 hrs by sulforhodamine B assay; assay type: functional; conditions: HOP-62, 48 h
Summary of the method: (§1)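 NCI-60 screen. Compounds were dosed at five concentrations spanning 10^-4 to 10^-8 M for 48 h at 37 °C. Cells were TCA-fixed, stained with 0.4% SRB and read at 515 nm against time-zero and vehicle controls. GI50 is the concentration giving a 50% reduction in net protein increase.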

[1] = Induction of apoptosis in AML03 cells isolated from acute myelogenous leukemia patient after 24 hrs by annexin V/7-AAD/propidium iodide staining-based flow cytometric method; assay type: functional, cell-based; conditions: Homo sapiens
Summary of the method: (§2)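 Primary AML specimens from consenting patients were Ficoll-separated and some were cryopreserved. Cells were held 1 h in serum-free IMDM with 20% BIT 9500, LDL and beta-mercaptoethanol before drug. Drugs were diluted from DMSO stock into PBS, final DMSO ≤0.5%. Dosing was 0.5–10 μM for 24 h. Annexin V/7-AAD flow cytometry scored double-negative (non-apoptotic) cells, normalized to vehicle, in triplicate, and EC50 came from dose-response curves.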

[2] = Induction of apoptosis in AML02 cells isolated from acute myelogenous leukemia patient after 24 hrs by annexin V/7-AAD/propidium iodide staining-based flow cytometric method; assay type: functional, cell-based; conditions: Homo sapiens; summary of the method: as §2
OVCAR-3 = experiment: Growth inhibition of human OVCAR3 cells incubated for 48 hrs by sulforhodamine B assay; assay type: functional; conditions: OVCAR-3, 48 h; summary of the method: as §1
OVCAR-8 = experiment: Growth inhibition of human OVCAR8 cells incubated for 48 hrs by sulforhodamine B assay; assay type: functional; conditions: OVCAR-8, 48 h; summary of the method: as §1
OVCAR-4 = experiment: Growth inhibition of human OVCAR4 cells incubated for 48 hrs by sulforhodamine B assay; assay type: functional; conditions: OVCAR-4, 48 h; summary of the method: as §1
[3] = Induction of apoptosis in AML01 cells isolated from acute myelogenous leukemia patient after 24 hrs by annexin V/7-AAD/propidium iodide staining-based flow cytometric method; assay type: functional, cell-based; conditions: Homo sapiens, AML01, 24 h; summary of the method: as §2
SNB-75 = experiment: Growth inhibition of human SNB75 cells incubated for 48 hrs by sulforhodamine B assay; assay type: functional; conditions: SNB-75, 48 h
Summary of the method: (§3)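 NCI-60 screen run at NCI. Cells grown in RPMI medium with 5% FBS and 2 mM L-glutamine, plated at 5,000–40,000 cells/well, and preincubated 24 h at 37 °C. Time-zero plates were TCA-fixed. Compounds came from DMSO stocks and were tested at five concentrations from 10^-4 to 10^-8 M for 48 h. Cells were then TCA-fixed, stained with 0.4% SRB, and OD read at 515 nm. GI50 is the concentration giving a 50% reduction in net protein increase versus control.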

CAKI-1 = experiment: Growth inhibition of human Caki1 cells incubated for 48 hrs by sulforhodamine B assay; assay type: functional; conditions: CAKI-1, 48 h; summary of the method: as §1
[4] = Induction of apoptosis in AML04 cells isolated from acute myelogenous leukemia patient after 24 hrs by annexin V/7-AAD/propidium iodide staining-based flow cytometric method; assay type: functional, cell-based; conditions: Homo sapiens; summary of the method: as §2
IGROV-1 = experiment: Growth inhibition of human IGROV1 cells incubated for 48 hrs by sulforhodamine B assay; assay type: functional; conditions: IGROV-1, 48 h; summary of the method: as §1
EKVX = experiment: Growth inhibition of human EKVX cells incubated for 48 hrs by sulforhodamine B assay; assay type: functional; summary of the method: as §1
TK-10 = experiment: Growth inhibition of human TK10 cells incubated for 48 hrs by sulforhodamine B assay; assay type: functional; conditions: TK-10, 48 h; summary of the method: as §3
BT-549 = experiment: Growth inhibition of human BT549 cells incubated for 48 hrs by sulforhodamine B assay; assay type: functional; conditions: BT-549, 48 h; summary of the method: as §1
MDA-MB-435 = experiment: Growth inhibition of human MDA-MB-435 cells incubated for 48 hrs by sulforhodamine B assay; assay type: functional; conditions: MDA-MB-435, 48 h; summary of the method: as §1
COLO 205 = experiment: Growth inhibition of human COLO205 cells incubated for 48 hrs by sulforhodamine B assay; assay type: functional; conditions: COLO 205, 48 h; summary of the method: as §1
ACHN = experiment: Growth inhibition of human ACHN cells incubated for 48 hrs by sulforhodamine B assay; assay type: functional; summary of the method: as §1
M14 = experiment: Growth inhibition of human M14 cells incubated for 48 hrs by sulforhodamine B assay; assay type: functional; conditions: M14, 48 h; summary of the method: as §1
MDA-MB-468 = experiment: Growth inhibition of human MDA-MB-468 cells incubated for 48 hrs by sulforhodamine B assay; assay type: functional; conditions: MDA-MB-468, 48 h; summary of the method: as §1
SR = experiment: Growth inhibition of human SR cells incubated for 48 hrs by sulforhodamine B assay; assay type: functional; summary of the method: as §3
MDA-MB-231 = experiment: Growth inhibition of human MDA-MB-231/ATCC cells incubated for 48 hrs by sulforhodamine B assay; assay type: functional; conditions: MDA-MB-231, 48 h; summary of the method: as §1
786-0 = experiment: Growth inhibition of human 786-0 cells incubated for 48 hrs by sulforhodamine B assay; assay type: functional; conditions: 786-0, 48 h; summary of the method: as §1
DU-145 = experiment: Growth inhibition of human DU145 cells incubated for 48 hrs by sulforhodamine B assay; assay type: functional; conditions: DU-145, 48 h; summary of the method: as §1
PC-3 = experiment: Growth inhibition of human PC3 cells incubated for 48 hrs by sulforhodamine B assay; assay type: functional; conditions: PC-3, 48 h; summary of the method: as §1
SK-MEL-2 = experiment: Growth inhibition of human SK-MEL-2 cells incubated for 48 hrs by sulforhodamine B assay; assay type: functional; conditions: SK-MEL-2, 48 h; summary of the method: as §1
Hs-578T = experiment: Growth inhibition of human Hs 578T cells incubated for 48 hrs by sulforhodamine B assay; assay type: functional; summary of the method: as §1
SK-MEL-5 = experiment: Growth inhibition of human SK-MEL-5 cells incubated for 48 hrs by sulforhodamine B assay; assay type: functional; conditions: SK-MEL-5, 48 h; summary of the method: as §1
T47D = experiment: Growth inhibition of human T47D cells incubated for 48 hrs by sulforhodamine B assay; assay type: functional; summary of the method: as §3
[5] = Potency index, ratio of melampomagnolide-B EC50 to compound EC50 for human M9-ENL1 cells; assay type: functional
Summary of the method: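 M9-ENL1 AML cells, derived by MLL-ENL transduction of human blood cells, were plated at 10^6 cells/mL in alpha-MEM with 5% human plasma, 20% FBS, SCF, IL-3, IL-7 and FLT3 ligand. Exposure was 24 h. Non-apoptotic (Annexin V/7-AAD double-negative) fraction was normalized to vehicle, in triplicate, to give EC50. PTL and MMB were run as reference controls.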

C=C1C(=O)O[C@@H]2C3O[C@]3(C)CC/C=C(\C)CC[C@@H]12 (stereo partly specified)
GI50 (HOP-62): 49000 nM | EC50 [1]: 1900 nM | EC50 [2]: 6300 nM | GI50 (OVCAR-3): 17400 nM | GI50 (OVCAR-8): 17100 nM | GI50 (OVCAR-4): 21500 nM | EC50 [3]: 5200 nM | GI50 (SNB-75): 48400 nM | GI50 (CAKI-1): 9350 nM | EC50 [4]: 13000 nM | GI50 (IGROV-1): 21100 nM | GI50 (EKVX): 17300 nM

C=C1C(=O)O[C@@H]2[C@H]3O[C@]3(C)CC/C=C(/COC(=O)c3cc4ccccc4o3)CC[C@@H]12
GI50 (HOP-62): 2480 nM | GI50 (TK-10): 3010 nM | GI50 (BT-549): 1480 nM | GI50 (OVCAR-3): 480 nM | GI50 (MDA-MB-435): 1430 nM | GI50 (OVCAR-8): 2430 nM | GI50 (COLO 205): 1550 nM | GI50 (ACHN): 1440 nM | GI50 (M14): 1430 nM | GI50 (MDA-MB-468): 1500 nM | GI50 (SR): 1150 nM | GI50 (MDA-MB-231): 1640 nM | GI50 (786-0): 1810 nM | GI50 (OVCAR-4): 1560 nM | GI50 (DU-145): 1180 nM | GI50 (PC-3): 1760 nM | GI50 (SNB-75): 1340 nM | GI50 (SK-MEL-2): 1770 nM | GI50 (Hs-578T): 2910 nM | GI50 (IGROV-1): 1390 nM | GI50 (EKVX): 2020 nM | GI50 (SK-MEL-5): 1520 nM | GI50 (T47D): 1350 nM | Ratio IC50 [5]: 2 - 20

C=C1C(=O)O[C@@H]2[C@H]3O[C@]3(C)CC/C=C(/COC(=O)c3cc4cc(OC)ccc4[nH]3)CC[C@@H]12
GI50 (HOP-62): 1640 nM | EC50 [1]: 2200 nM | EC50 [2]: 3300 nM | GI50 (TK-10): 1280 nM | GI50 (BT-549): 1060 nM | GI50 (OVCAR-3): 930 nM | GI50 (MDA-MB-435): 620 nM | GI50 (OVCAR-8): 1580 nM | GI50 (COLO 205): 1180 nM | GI50 (ACHN): 810 nM | GI50 (M14): 1270 nM | GI50 (MDA-MB-468): 1130 nM | GI50 (MDA-MB-231): 1580 nM | GI50 (786-0): 1270 nM | GI50 (OVCAR-4): 1630 nM | GI50 (DU-145): 1030 nM | EC50 [3]: 3000 nM | GI50 (PC-3): 1830 nM | GI50 (SK-MEL-2): 1600 nM | GI50 (CAKI-1): 1710 nM | GI50 (Hs-578T): 3090 nM | EC50 [4]: 3300 nM | GI50 (IGROV-1): 1480 nM | GI50 (EKVX): 1500 nM | GI50 (SK-MEL-5): 1740 nM | GI50 (T47D): 1300 nM | Ratio IC50 [5]: 2 - 20

C=C1C(=O)O[C@@H]2[C@H]3O[C@]3(C)CC/C=C(/COC(=O)c3cc4cc(Cl)ccc4[nH]3)CC[C@@H]12
GI50 (HOP-62): 2220 nM | GI50 (TK-10): 1750 nM | GI50 (BT-549): 1310 nM | GI50 (OVCAR-3): 1250 nM | GI50 (MDA-MB-435): 1240 nM | GI50 (OVCAR-8): 1340 nM | GI50 (COLO 205): 1720 nM | GI50 (ACHN): 1350 nM | GI50 (M14): 1470 nM | GI50 (MDA-MB-468): 1890 nM | GI50 (SR): 770 nM | GI50 (MDA-MB-231): 1320 nM | GI50 (786-0): 1510 nM | GI50 (OVCAR-4): 1330 nM | GI50 (PC-3): 2420 nM | GI50 (SNB-75): 570 nM | GI50 (SK-MEL-2): 1730 nM | GI50 (CAKI-1): 1190 nM | GI50 (Hs-578T): 2250 nM | GI50 (IGROV-1): 1380 nM | GI50 (EKVX): 1400 nM | GI50 (SK-MEL-5): 1910 nM | GI50 (T47D): 1340 nM | Ratio IC50 [5]: 2 - 20

C=C1C(=O)O[C@@H]2[C@H]3O[C@]3(C)CC/C=C(/COC(=O)c3c[nH]c4ccccc34)CC[C@@H]12
GI50 (HOP-62): 820 nM | GI50 (TK-10): 280 nM | GI50 (BT-549): 170 nM | GI50 (OVCAR-3): 200 nM | GI50 (MDA-MB-435): 240 nM | GI50 (OVCAR-8): 280 nM | GI50 (COLO 205): 240 nM | GI50 (ACHN): 210 nM | GI50 (M14): 220 nM | GI50 (MDA-MB-468): 190 nM | GI50 (SR): 280 nM | GI50 (MDA-MB-231): 190 nM | GI50 (786-0): 320 nM | GI50 (OVCAR-4): 250 nM | GI50 (DU-145): 380 nM | GI50 (PC-3): 380 nM | GI50 (SNB-75): 200 nM | GI50 (SK-MEL-2): 230 nM | GI50 (Hs-578T): 610 nM | GI50 (IGROV-1): 250 nM | GI50 (EKVX): 310 nM | GI50 (SK-MEL-5): 200 nM | GI50 (T47D): 400 nM | Ratio IC50 [5]: 2 - 20
